Compounds with a hit are over-represented: about 2.6% of the library has one in this group of screens.
RanGTP-Imp inh: disruptors of Ran-importin-beta complex formation – biochemical, FRET, CFP-Ran, YFP-importin-beta, homogeneous, primary screen; cell-free CFP-Ran/YFP-importin-beta FRET ratio; inhibition, % (no concentration beside the values); 300,000 tested, 1.1% active; AID 2216;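 active = more than half of the replicate wells show a fall in the fluorescence ratio signal beyond about 16%, limit read from the data, passing the limit was not always enough; inconclusive = exactly half of the replicate wells pass the set limit; inactive = fewer than half of replicates pass the limit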;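 note: 0% = DMSO wells and 100% = Ran loaded with GDP instead of GTP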
Runt-CBFb FRET: Runt domain-CBFb interaction inhibition; Q01196+Q13951; Cerulean-Runt/Venus-CBFb FRET ratio 530/480, 1 h; inhibition, % at 20 µM; AID 1496; 220,000 tested, 0.46% active;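 active = inhibition over about 50% at 20 µM in the single-dose screen, limit read from the data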;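 note: 0% = DMSO wells and 100% = excess unlabeled CBFb competitor control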
Target sequence (Q01196 whole entry, looked up, the tested form may be a part): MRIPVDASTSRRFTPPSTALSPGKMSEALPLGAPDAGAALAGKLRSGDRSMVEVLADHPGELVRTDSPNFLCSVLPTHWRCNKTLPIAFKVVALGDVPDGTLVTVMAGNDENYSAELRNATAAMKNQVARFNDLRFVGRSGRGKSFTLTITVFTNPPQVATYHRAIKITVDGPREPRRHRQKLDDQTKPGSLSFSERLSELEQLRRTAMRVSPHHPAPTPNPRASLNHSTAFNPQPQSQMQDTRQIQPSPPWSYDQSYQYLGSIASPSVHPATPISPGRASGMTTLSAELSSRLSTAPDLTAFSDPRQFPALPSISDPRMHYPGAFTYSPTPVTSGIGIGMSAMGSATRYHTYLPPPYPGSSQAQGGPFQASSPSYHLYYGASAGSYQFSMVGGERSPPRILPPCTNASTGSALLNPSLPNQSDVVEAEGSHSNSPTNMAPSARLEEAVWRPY
Target sequence (Q13951 whole entry, looked up, the tested form may be a part): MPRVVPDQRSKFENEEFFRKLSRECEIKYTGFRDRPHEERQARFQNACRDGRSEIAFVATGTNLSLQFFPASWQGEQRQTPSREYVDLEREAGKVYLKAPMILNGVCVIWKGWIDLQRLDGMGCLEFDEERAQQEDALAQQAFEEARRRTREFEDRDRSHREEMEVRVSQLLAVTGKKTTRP
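test system = Cerulean-Runt domain fusion protein, energy donor | probe or stimulus = Venus-CBFb binding partner, 100 nM | incubation = two 1 h room-temperature incubations shielded from light | detection = fluorescence energy transfer, 422 nm excitation, 530/480 nm emission | measure = loss of energy transfer signal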
VIM-2 inh: blocks Pseudomonas aeruginosa VIM-2 metallo-beta-lactamase; inhibition, % at 5.6 µM; 290,000 tested, 0.89% active; AID 1527; purified VIM-2, nitrocefin hydrolysis, epi-absorbance fluorescence;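 active = inhibition above the mean of all tested compounds plus 3 SD, cutoff set per screening run, cut at about 7.5% in these data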;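 note: red hydrolysis product quenches plate fluorescence so inhibitors raise well fluorescence; 0% = enzyme with DMSO and 100% = DMSO without enzyme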
IMP-1 inh: blocks Pseudomonas aeruginosa IMP-1 metallo-beta-lactamase | purified IMP-1, nitrocefin hydrolysis, epi-absorbance fluorescence | inhibition, % at 5.6 µM | 290,000 tested, 0.45% active | AID 1556;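 active = inhibition above the mean plus 3 SD of all compounds in the same screening run, cut at about 4.5% in these data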;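 note: 0% = IMP-1 with DMSO and 100% = DMSO wells lacking enzyme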
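assay system = purified recombinant IMP-1 metallo-beta-lactamase enzyme | schedule = 15 min preincubation plus 25 min reaction at 25 °C | signal = Epi-absorbance fluorescence, 480 nm excitation, 530 nm emission | read-out basis = percent inhibition from optical density relative to buffer-blank wells | controls = IMP-1 with DMSO as 0%, enzyme-free DMSO as 100%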
Runt-SMMHC FRET: blocks binding of human RUNX1 Runt domain to CBFb-SMMHC; 220,000 tested, 0.74% active; inhibition, % at 20 µM; Cerulean-Runt/Venus-CBFb-SMMHC FRET ratio 530/480, 1 h; AID 1434; Q01196+Q13951;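 active = mean inhibition across duplicate retests at 20 µM reaching about 50%, limit read from the data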;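 note: 0% = DMSO wells and 100% = wells with excess untagged CBFb-SMMHC; inhibitors lower the FRET ratio by blocking Runt binding to CBFb-SMMHC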
* = called active by the depositor.

`CCOCCCNC(=S)N1CCCN(c2nc3cc(C)cc(C)c3cc2C#N)CC1` gave RanGTP-Imp inh 1, Runt-CBFb FRET 10, VIM-2 inh 1, IMP-1 inh -4 and Runt-SMMHC FRET 30.
Cc1ccc(Sc2oc(/C=N/n3cnnc3)cc2Br)cc1 was read as RanGTP-Imp inh -4, Runt-CBFb FRET 0, VIM-2 inh -3, IMP-1 inh 2 and Runt-SMMHC FRET -3.
O=C(CN(C(=O)c1csnn1)c1cccc(Cl)c1)NC1CCCCC1 was read as RanGTP-Imp inh 0, VIM-2 inh -2 and IMP-1 inh -3.
CN(C)CCN1C(=O)C(=O)/C(=C(/O)c2ccc3c(c2)OCCO3)C1c1ccccn1 (stereo not drawn) was read as RanGTP-Imp inh 24*, Runt-CBFb FRET 2, VIM-2 inh -4, IMP-1 inh -3 and Runt-SMMHC FRET -1.
`COC(=O)c1sc(-c2ccc(Cl)cc2)cc1N` gave RanGTP-Imp inh 0, Runt-CBFb FRET 0, VIM-2 inh -4, IMP-1 inh -2 and Runt-SMMHC FRET -2.
`Cc1cccc(C(=O)N=c2c(C#N)cc3c(=O)n4cccc(C)c4nc3n2Cc2ccco2)c1` gave RanGTP-Imp inh 112*, Runt-CBFb FRET 95*, VIM-2 inh 4 and IMP-1 inh -3.
Screening CCOC(=O)c1cc2c(=O)n3ccccc3nc2n(CCOC)c1=NC(=O)c1c(-c2c(F)cccc2Cl)noc1C returned Runt-CBFb FRET 68*, VIM-2 inh -2, IMP-1 inh -2 and Runt-SMMHC FRET 86*.
Screening COc1ccc(-n2c(=S)[nH]c3sc4c(c3c2=O)CCN(C)C4)cc1 returned RanGTP-Imp inh 23*, Runt-CBFb FRET 14, VIM-2 inh -2, IMP-1 inh -2 and Runt-SMMHC FRET 39.
`CC(=O)N1CCN(c2nc(-c3ccco3)c3c(c2C#N)CC(C)(C)SC3)CC1` gave RanGTP-Imp inh 16*, Runt-CBFb FRET -12, VIM-2 inh 0, IMP-1 inh -1 and Runt-SMMHC FRET -42.
Screening COc1ccc(-c2[nH]ncc2/C=N/NC(=O)c2ccncc2)c(OC)c1 returned RanGTP-Imp inh 0, VIM-2 inh -3 and IMP-1 inh -2.
Cc1cc(-n2ccnc2)n2c(nc3ccccc32)c1C#N was read as RanGTP-Imp inh 3, Runt-CBFb FRET 37, VIM-2 inh 7.7*, IMP-1 inh 3 and Runt-SMMHC FRET 48.
`COCc1cc(=O)n2c([nH]c3ccccc32)c1C#N` gave RanGTP-Imp inh 0, Runt-CBFb FRET 44, VIM-2 inh 2, IMP-1 inh 2 and Runt-SMMHC FRET 59*.
For O=C(CN(CCc1ccccc1)Cc1ccccc1)Oc1ccccc1P(=O)(O)O the results were RanGTP-Imp inh 5, VIM-2 inh 11* and IMP-1 inh 0.
For CC1CCC(NC(=O)Cn2c(=O)oc3cc(S(=O)(=O)N4CCCC4)ccc32)CC1 (stereo not drawn) the results were RanGTP-Imp inh 1, VIM-2 inh -4 and IMP-1 inh 4.9*.
For CCCCn1c(NC(=O)c2ccc(F)cc2)c(C#N)c2nc3ccccc3nc21 the results were RanGTP-Imp inh 18*.
CCOc1ccc(CN2CCC(C(=O)Nc3cccc(-c4ccn[nH]4)c3)CC2)cc1Cl was read as RanGTP-Imp inh 2, VIM-2 inh -3 and IMP-1 inh -2.
CCOC(=O)c1c(C)[nH]c(C(=O)COC(=O)CNC(=O)c2ccc(Br)cc2)c1C was read as RanGTP-Imp inh -3, Runt-CBFb FRET -1, VIM-2 inh 2, IMP-1 inh -2 and Runt-SMMHC FRET -1.
`COc1ccccc1NC(=O)c1cc2ccc(O)cc2o/c1=N\O` gave RanGTP-Imp inh 135*, Runt-CBFb FRET 95*, VIM-2 inh 1, IMP-1 inh -1 and Runt-SMMHC FRET 81*.
For CN(C(=O)COC(=O)c1ccccc1SCC(=O)N1CCCC1)C1CCS(=O)(=O)C1 (stereo not drawn) the results were RanGTP-Imp inh 0, VIM-2 inh 1 and IMP-1 inh -2.
For NC(=O)c1ccc(-c2nnc(Nc3ccc(S(N)(=O)=O)cc3)c3ccccc23)cc1 the results were RanGTP-Imp inh 1, VIM-2 inh 4 and IMP-1 inh -1.
For CCOC(=O)c1cnc(-n2nc(C)cc2C)nc1Oc1ccccc1F the results were RanGTP-Imp inh 3, Runt-CBFb FRET 1, VIM-2 inh 0, IMP-1 inh -4 and Runt-SMMHC FRET 1.

Screens from PubChem.
